We go through 10 molecules from ChEMBL document CHEMBL1131106, “Synthesis and characterization of heteroarotinoids demonstrate structure specificity relationships” (J Med Chem, 1998).

Test [1] concerns the target T1, Retinoic acid receptor gamma (Homo sapiens, UniProt P13631).
T1 sequence (P13631 whole entry): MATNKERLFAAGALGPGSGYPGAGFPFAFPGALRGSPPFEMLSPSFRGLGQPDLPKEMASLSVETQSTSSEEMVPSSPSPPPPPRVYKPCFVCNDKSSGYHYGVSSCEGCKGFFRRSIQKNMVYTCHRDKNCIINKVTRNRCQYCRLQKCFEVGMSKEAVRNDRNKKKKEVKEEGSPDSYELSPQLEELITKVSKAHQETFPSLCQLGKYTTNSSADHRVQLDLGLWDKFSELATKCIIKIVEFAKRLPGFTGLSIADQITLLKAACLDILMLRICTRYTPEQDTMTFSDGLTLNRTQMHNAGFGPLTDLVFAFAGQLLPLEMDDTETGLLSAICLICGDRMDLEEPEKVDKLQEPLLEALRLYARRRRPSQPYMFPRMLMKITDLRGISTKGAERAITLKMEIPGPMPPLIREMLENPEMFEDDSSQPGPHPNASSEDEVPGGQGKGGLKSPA
Kind of test: Transcriptional activation in CV-1 cells expressing RAR-gamma receptor. The format is cell-based. The procedure, abridged: (§1)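 CV-1 cells co-transfected by calcium phosphate with receptor expression plasmid, luciferase reporter MTV-TREp-LUC (two TRE-palindromic copies; RAR assays), β-galactosidase internal control plasmid and pGEM carrier. Incubated 40 h with or without various retinoid concentrations. Luciferase read in extracts, normalized to β-galactosidase. Triplicate. Activity normalized to 9-cis-retinoic acid; EC50 = concentration giving 50% maximal response.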

For test [2], the target named is T2, Retinoic acid receptor alpha (Homo sapiens, UniProt P10276).
T2 sequence (P10276 whole entry): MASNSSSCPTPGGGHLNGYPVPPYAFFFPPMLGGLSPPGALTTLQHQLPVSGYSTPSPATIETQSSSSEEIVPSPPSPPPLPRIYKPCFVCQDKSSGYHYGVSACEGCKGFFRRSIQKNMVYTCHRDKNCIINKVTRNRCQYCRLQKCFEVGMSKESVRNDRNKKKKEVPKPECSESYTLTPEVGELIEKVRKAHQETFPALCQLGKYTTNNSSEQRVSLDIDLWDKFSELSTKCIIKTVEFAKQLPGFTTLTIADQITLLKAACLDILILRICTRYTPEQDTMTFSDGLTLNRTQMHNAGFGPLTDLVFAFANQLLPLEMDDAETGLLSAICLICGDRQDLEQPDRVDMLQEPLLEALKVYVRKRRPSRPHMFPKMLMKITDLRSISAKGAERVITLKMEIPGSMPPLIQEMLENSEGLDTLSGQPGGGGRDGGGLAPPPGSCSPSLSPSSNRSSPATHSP
Description: Transcriptional activation in CV-1 cells expressing RAR-alpha receptor. The format is cell-based. The procedure, abridged: as §1

Test [3] has as its target T3, Retinoic acid receptor RXR-alpha (Homo sapiens, UniProt P19793).
T3 sequence (P19793 whole entry): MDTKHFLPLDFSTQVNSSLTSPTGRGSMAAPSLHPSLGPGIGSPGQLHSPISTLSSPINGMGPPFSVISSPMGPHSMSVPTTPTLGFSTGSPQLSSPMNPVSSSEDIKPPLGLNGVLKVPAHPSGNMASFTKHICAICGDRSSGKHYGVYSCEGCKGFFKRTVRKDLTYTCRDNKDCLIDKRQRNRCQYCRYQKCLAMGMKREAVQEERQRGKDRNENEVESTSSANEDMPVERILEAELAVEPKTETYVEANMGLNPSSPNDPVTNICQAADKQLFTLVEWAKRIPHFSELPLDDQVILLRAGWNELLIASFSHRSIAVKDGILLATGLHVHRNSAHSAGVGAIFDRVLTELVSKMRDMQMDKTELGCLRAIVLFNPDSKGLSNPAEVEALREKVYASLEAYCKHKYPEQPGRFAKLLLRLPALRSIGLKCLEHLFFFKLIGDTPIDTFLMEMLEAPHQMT
Description: Transcriptional activation in CV-1 cells expressing RXR-alpha receptor;not active.

Test [4] concerns the target T4, Retinoic acid receptor beta (Homo sapiens, UniProt P10826).
T4 sequence (P10826 whole entry): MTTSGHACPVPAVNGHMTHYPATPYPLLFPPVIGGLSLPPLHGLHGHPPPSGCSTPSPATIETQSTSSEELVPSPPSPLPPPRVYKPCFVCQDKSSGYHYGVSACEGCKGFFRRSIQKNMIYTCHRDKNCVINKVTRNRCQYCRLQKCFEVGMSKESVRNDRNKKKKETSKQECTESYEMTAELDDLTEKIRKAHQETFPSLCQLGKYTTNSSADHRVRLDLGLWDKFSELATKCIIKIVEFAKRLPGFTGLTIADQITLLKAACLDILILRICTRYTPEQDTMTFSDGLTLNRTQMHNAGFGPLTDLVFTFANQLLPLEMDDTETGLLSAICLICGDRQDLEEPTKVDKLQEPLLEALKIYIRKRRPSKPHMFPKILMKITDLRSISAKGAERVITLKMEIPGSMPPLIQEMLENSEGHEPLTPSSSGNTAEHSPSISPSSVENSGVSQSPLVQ
Kind of test: Transcriptional activation in CV-1 cells expressing RAR-beta receptor. In kind it is cell-based. The essentials: as §1

Test [5] addresses T3, Retinoic acid receptor RXR-alpha. Kind of test: Transcriptional activation in CV-1 cells expressing RXR-alpha receptor.
The target in test [6] is T2, Retinoic acid receptor alpha. Kind of test: Transcriptional activation in CV-1 cells expressing RAR-alpha receptor; Not active. The format is cell-based. The procedure, abridged: as §1

For `C/C(=C\c1ccc(C(=O)O)cc1)c1ccc2c(c1)C(C)(C)CO2`, the EC50 (commonly the concentration needed to bring the measured effect to its halfway point) was 460 nM in test [1], 2300 nM in test [2], “Not Active” in test [3] and 320 nM in test [4].
Consider `COC(=O)c1ccc(/C=C(\C)c2ccc3c(c2)C(C)(C)CCO3)cc1`, for which the EC50 in test [1] is 330 nM; in test [2] it was 1100 nM; in test [3], “Not Active”; in test [4] it was 140 nM.
Turning to `C/C(=C\c1ccc(C(=O)O)cc1)c1ccc2c(c1)C(C)(C)CCO2`, the EC50 was 200 nM in test [1], 1100 nM in test [2], “Not Active” in test [3] and 190 nM in test [4].
Turning to `CC(/C=C/C=C(\C)c1ccc2c(c1)C(C)(C)CCO2)=C\C(=O)O`, the EC50 in test [1] amounted to 39 nM; in test [2], 740 nM; in test [5], 2800 nM; in test [4], 72 nM.
For `CC(/C=C/C=C(\C)c1ccc2c(c1)C(C)(C)CO2)=C\C(=O)O`, in that order: 230 nM, 800 nM, 2800 nM and 770 nM.
`CC(/C=C/C=C(\C)c1ccc2c(c1)C(C)(C)CCS2)=C\C(=O)O`: the EC50 in test [1] was 12 nM; in test [2], 1400 nM; in test [5], 2700 nM; in test [4], 43 nM.
On to `C/C(=C\c1ccc(C(=O)O)cc1)c1ccc2c(c1)C(C)(C)CS2`, for which the EC50 is 30 nM in test [1], 420 nM in test [2], “Not Active” in test [3] and 18 nM in test [4].
For `COC(=O)c1ccc(/C=C(\C)c2ccc3c(c2)C(C)(C)CCS3)cc1`, in that order: 84 nM, 620 nM, “Not Active” and 110 nM.
Turning to `COC(=O)c1ccc(/C=C(\C)c2ccc3c(c2)C(C)(C)CO3)cc1`, the EC50 entry in test [6] was “Not Active”; in test [1] it was 400 nM; in test [3] it was “Not Active”; in test [4] it was 430 nM.
As for `CC(/C=C/C=C(\C)c1ccc2c(c1)C(C)(C)CS2)=C\C(=O)O`, the EC50 came out at 8 nM in test [1], 1000 nM in test [2], 2600 nM in test [5] and 1200 nM in test [4].
